Experimental findings from PubChem BioAssay AID1885 (Broad Institute, 2009) are described below.

SMILES strings stand for the structures. Hit rate of the full screen: of about 300,000 compounds, about 4,400 (1.5%) were called active.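 The calls were made as follows: active = mean inhibition across valid replicates above about 55% (limit read from the data); inconclusive = mean below that limit but half or more replicates reach it; inactive = mean below it, under half of replicates reach it.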 The entries come from a sample that favours actives as a whole.

A short description of this test: inhibitors of intracellular T. cruzi growth, primary screen, luminescence, NIH3T3 host cells (AID 1885).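 Also: signal also drops with host cell toxicity which is not excluded here; 0% = plate median of DMSO wells and 100% = zero luminescence signal; higher percent means less beta-gal luminescence so fewer parasites.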 The following applies: T. cruzi beta-gal in NIH3T3, luminescence, 90 h; hits give high values; concentration not given here. Put shortly: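 Read-out: Parasite load inhibition, % | Test system: Mouse NIH/3T3 fibroblasts infected with β-gal-expressing T. cruzi Tulahuen C4 | Amount: 5,000 cells/well | Medium: DMEM, 2% fetal bovine serum | Signal: GalScreen β-gal luminescence, detergent lysis, 60 min | Timing: 3 h attach, ≥90 h co-culture | Also added: Tulahuen C4 trypomastigotes, 5000/well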
One may read the inhibition as the change of the read-out against control, counted positive when it falls. For the compound `CC(Oc1ccccc1[N+](=O)[O-])C(=O)N/N=C/c1ccoc1` (configuration not stated), the inhibition is -8.31% (inactive).
To `O=C(COC(=O)c1ncc(Cl)c(Cl)c1Cl)NC1CCS(=O)(=O)C1` (configuration not stated) belongs -20.7% (inactive); to `C=CCOc1cccc(C2C(C(=O)c3ccc(C)o3)=C(O)C(=O)N2c2nnc(C)s2)c1` (configuration not stated), 5.31% (inactive); to `COc1ccc(Cc2cc(-c3ccc(F)cc3)n[nH]c2=O)cc1`, -6.16% (inactive).
As for `COc1cccc(NC(=O)CN(C)C(=O)CSC(=S)N2CCCC2)c1`, the inhibition is -6.94% (inactive).
Under `CCOc1ccc(S(=O)(=O)Nc2ccc(C(=O)NCCCN3CCCC3=O)cc2)cc1` stands 3.32% (inactive).
To `CNC(=S)N/N=C/c1ccc(N2CCOCC2)s1` belongs 57.6% (active).
Under `O=C(OCCOCn1cc(Br)c(=O)[nH]c1=O)c1ccccc1` stands -6.18% (inactive); under `O=C(Nc1cccc(NC(=O)c2ccco2)c1)c1cnccn1`, 21.9% (inactive).
As for `O=C1C=C(c2ccc(Cl)cc2)C(=O)N1Nc1ccccc1`, the inhibition was 44.2% (inactive).
Take `COc1ccc(NC(=O)CCNC(=O)Cn2cnc3sc4c(c3c2=O)CCCC4)cc1OC`: the inhibition was -2.4% (inactive).
`Cc1nnc(SCC(=O)N2c3ccccc3C(C)(c3ccc(Cl)cc3)CC2(C)C)s1` (configuration not stated): the inhibition is 37.3% (inactive).
To `COc1ccc(CN2CCCC(CNC(=O)c3ccc(F)cc3)C2)cc1OC` (configuration not stated) belongs 45.9% (inactive); to `OCCNc1nc(Nc2ccc(Cl)c(Cl)c2)nc2ccccc12`, 64.3% (active); to `COc1ccccc1NS(=O)(=O)c1ccc(C)c(C(=O)NCC(c2ccco2)N(C)C)c1` (configuration not stated), 4.14% (inactive).
Under `Cc1cccc2cc(CN(Cc3cccs3)C(=S)NCc3ccco3)c(=O)[nH]c12` stands 18.3% (inactive).
As for `Cc1ccc(C(=O)NNC(=O)c2ccncc2)cc1S(=O)(=O)N1CCCCC1`, the inhibition is -3.57% (inactive).
Under `COc1ccccc1OCC(O)CN1CCOCC1` (configuration not stated) stands 1.66% (inactive).
To `Cc1ccc(C2CC(c3cccc(C)c3)n3nc(N)nc3N2)cc1` (configuration not stated) belongs 36.3% (inactive); to `NNC(=O)CSc1nnc(-c2ccccc2)n1-c1ccccc1`, -6.88% (inactive).
For the compound `CC(=O)Nc1cccc(NC(=O)c2ccc3c(c2)CCN3S(C)(=O)=O)c1`, the inhibition is -5.53% (inactive).
On to `O=C(Nc1ccc(-c2csc(Nc3cccc(C(F)(F)F)c3)n2)cc1)c1cccc(C(F)(F)F)c1`, for which the inhibition is 58.5% (active).
To `CCCc1cc(=O)[nH]c(SCC(=O)c2c(N)n(CC(C)C)c(=O)n(C)c2=O)n1` belongs -8.24% (inactive); to `Cc1ccccc1-n1c(SCC(=O)NCc2cccs2)nnc1-c1ccncc1`, 9.95% (inactive); to `COc1ccc(C(=O)NCC2CCCN2S(=O)(=O)c2cccs2)cc1OC` (configuration not stated), -3.88% (inactive).
Under `COCCNc1nc(-c2ccccc2)nc2c1oc1ccccc12` stands 36.8% (inactive).
Under `CC(Nc1nc(N2CCCC2)nc2ccccc12)c1ccccc1` (configuration not stated) stands 58.1% (active); under `C=C(C)COc1ccc(-c2n[nH]c(C)c2-c2ccccc2)c(O)c1`, -19.2% (inactive); under `O=C(COC(=O)c1c2c(nc3ccccc13)CCCC2)c1ccc(Br)s1`, -9.74% (inactive).
Consider `COc1cc(OC)c(C(=O)OC(C)C(=O)Nc2cc(C(F)(F)F)ccc2Cl)cc1OC` (configuration not stated), for which the inhibition was 18.6% (inactive).
Under `Cc1ccc(C(=O)c2c(NC(=O)c3ccncc3)sc3c2CCCC3)cc1` stands 57.9% (active).
Under `O=[N+]([O-])c1ccccc1OCCCCN1CCCCC1` stands 1.28% (inactive); under `N#CCc1c(C#N)c(N)nc(N2CCCC2)c1C#N`, 8.26% (inactive); under `Cc1sc(NC(=O)C2=COCCO2)c(C#N)c1C`, 6.24% (inactive).
To `C=CCOc1cccc(CNCc2cccnc2)c1` belongs 17.4% (inactive).
Take `O=C(N/N=C/c1sc(N2CCCCC2)nc1-c1cccs1)c1cccnc1`: the inhibition was 65% (active).
To `CCCC1(C(=O)OCC)NC(c2ccc(N(C)C)cc2)C2C(=O)N(c3ccc4c(c3)OCCO4)C(=O)C21` (configuration not stated) belongs -15% (inactive); to `COc1ccc(C)cc1S(=O)(=O)Nc1cc2c3c(c1)CCC(=O)N3CCC2`, -2.17% (inactive).
To `CC(C)Cc1nc(N2CCOCC2)c(C#N)c2c1CCC2` belongs 9.81% (inactive); to `N#C/C(=C\C1=C(N2CCOCC2)C(=C\c2ccccc2)/CC1)C(=O)Nc1ccccc1F`, 57.8% (active); to `COc1ccc(C(C)NC(=O)C2CCCC2)cc1` (configuration not stated), -4.14% (inactive).
Regarding `O=C(NCc1cccnc1)c1cc(S(=O)(=O)N2CCOCC2)c(Cl)cc1Cl`, the inhibition is 3.92% (inactive).
To `Cc1cccc(C)c1OCC(O)CN1CCCCC1` (configuration not stated) belongs -1.54% (inactive); to `CN1CCN(CC(=O)C23CC4CC(CC(C4)C2)C3)CC1`, 56.4% (active); to `CCCCn1c(N)c(N(CCOC)C(=O)c2cccc(S(=O)(=O)N(C)c3ccccc3)c2)c(=O)[nH]c1=O`, 2.71% (inactive).
`Cc1ccc(NC(=O)c2c(NC(=O)CCC(=O)O)sc3c2CCCCC3)cc1`: the inhibition is -8.68% (inactive).
Take `O=C(COC(=O)c1ccccc1Br)Nc1nnc(-c2ccccc2)o1`: the inhibition is 1.76% (inactive).
In the case of `O=C(/C=C/c1ccc(Cl)c([N+](=O)[O-])c1)c1cccnc1`, the inhibition was 34% (inactive).
Under `COc1cc(NC(=O)CSc2ccc(-c3cccnc3)nn2)cc(OC)c1` stands 1.76% (inactive).
To `COC(=O)c1cc(S(=O)(=O)N2CCN(c3cc(C)ccc3C)CC2)c[nH]1` belongs 0.9% (inactive); to `O=c1oc(/C=C/c2ccccc2)nc2ccccc12`, -17.7% (inactive); to `COc1c(C)c2c(c(O)c1C/C=C(\C)CCC(=O)O)C(=O)OC2`, 62.2% (active).
To `CCOc1ccccc1C1CC(c2ccc(Cl)cc2)Nc2nc(N)nn21` (configuration not stated) belongs 17.4% (inactive).
On to `O=[N+]([O-])c1cc(S(=O)(=O)Nc2cccc(Cl)c2)ccc1N=Nc1c(O)[nH]c2ccccc12`, for which the inhibition was 61.7% (active).
Under `CC1=C/C(=N\OS(=O)(=O)c2ccccc2)C=CC1=O` stands 68.7% (active).
Under `Brc1cnc2ccccc2c1N1CCCCC1` stands 0.276% (inactive); under `COC(=O)c1cc(-c2cccs2)nc2ccccc12`, 5.51% (inactive).
For `Cc1ccc(OCCNC(=O)CCNS(=O)(=O)c2ccc(Br)cc2)cc1`, the inhibition is -1.12% (inactive).
Under `CC(=O)NCCC(=O)Nc1cc(S(=O)(=O)N2CCOCC2)ccc1N1CCOCC1` stands -12% (inactive); under `CC(C)CN(C(=O)Cn1c(=O)cnc2ccccc21)C1CCS(=O)(=O)C1` (configuration not stated), 11% (inactive).
Under `Clc1ccc(-c2cc(C3CCNCC3)[nH]n2)c(Cl)c1` stands 65.5% (active); under `Cc1ccc(-c2cc(=O)[nH]c(NCc3ccccc3)n2)cc1`, -16.4% (inactive).
